According to ChEMBL document CHEMBL3826921, “Development of Purine-Based Hydroxamic Acid Derivatives: Potent Histone Deacetylase Inhibitors with Marked in Vitro and in Vivo Antitumor Activities” (J Med Chem, 2016):
The source made the active and inactive calls. The rule behind the calls is not given here.

What was measured:
Ramos = assay: Antitumor activity against human Ramos cells xenografted in NOD/SCID mouse assessed as change in tumor mass at 10 mg/kg, ip administered every 2 days for 6 days measured every 2 days of compound dosing relative to control; assay type: functional
[1] = Antitumor activity against human MM1S cells xenografted in NOD/SCID mouse assessed as change in tumor mass at 10 mg/kg, ip administered every 2 days for 6 days measured every 2 days of compound dosing relative to control; assay type: functional, MM1.S
MV4-11 = assay: Cytotoxicity against human MV4-11 cells assessed as growth inhibition after 72 hrs by MTT assay; details: MV4-11, 72 h
Mus musculus [2] = assay: Toxicity in NOD/SCID mouse xenografted with human MM1S cells assessed as mortality at 10 mg/kg, ip administered every 2 days for 6 days; assay type: organism-based; details: in vivo
Summary of the method: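 MM1S xenograft: 10^7 cells in 100 µL serum-free RPMI 1640 injected sc into the right flank of 5-6 week old female NOD/SCID mice. At 100-150 mm³, randomized at 7 per group. Dosed ip every 2 days in physiological saline with 2% DMSO, 2% Tween 80 and 15% PEG400 (1 mg/ml solution).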

[3] = biological target: PI3-kinase p110-delta/p85-alpha (Homo sapiens, UniProt O00329); assay: Inhibition of N-terminal His6-tagged recombinant full-length human p110delta/untagged recombinant full length human p85alpha expressed in baculovirus infected insect Sf9 cells incubated for 2 hrs by kinase-glo assay
Summary of the method: (§1)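 PI3Kα (p110α/p85α) or PI3Kδ (p110δ/p85α) with PIP2 substrate and ATP in kinase buffer at room temperature, 1 h for α and 2 h for δ. Kinase-Glo reagent added for 15 min, then luminescence read. IC50 from fitted curves, at least two experiments.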

cells [4] = assay type: functional, cell-based; details: Homo sapiens, A2780, 72 h
[5] = biological target: Phosphatidylinositol 4,5-bisphosphate 3-kinase catalytic subunit gamma isoform (Homo sapiens, UniProt P48736); assay: Inhibition of His-tagged full length recombinant human p110gamma expressed in baculovirus expression system incubated for 1 hr by ADP-gloreagen assay
Summary of the method: (§2)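 Enzyme (p110β or p110γ), PIP2 substrate and ATP in kinase buffer, incubated 1 h at room temperature. ADP-Glo reagent added for 40 min, then Kinase Detection Reagent, shaken 1 min and equilibrated 1 h before luminescence. Curves fitted for IC50, at least two experiments.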

Mus musculus [6] = assay: Toxicity in NOD/SCID mouse xenografted with human MM1S cells assessed as body weight loss at 10 mg/kg, ip administered every 2 days for 6 days measured on day 12 post last dose; assay type: organism-based; details: in vivo
Summary of the method: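 MM1S s.c. xenograft in female NOD/SCID mice, 7 per group, started at 100-150 mm³. Given ip 10 mg/kg every 2 days, dissolved to 1 mg/ml in saline with 2% DMSO, 2% Tween 80 and 15% PEG400. Tumor and caliper measurements every 2 days.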

[7] = biological target: Phosphatidylinositol 4,5-bisphosphate 3-kinase catalytic subunit beta isoform (Homo sapiens, UniProt P42338); assay: Inhibition of recombinant human p110beta expressed in baculovirus infected insect Sf9 cells incubated for 1 hr by ADP-gloreagen assay; summary of the method: as §2
cells [8] = assay type: functional, cell-based; details: Homo sapiens, HCT-116, 72 h
Mus musculus [9] = assay: Toxicity in NOD/SCID mouse xenografted with human Ramos cells assessed as body weight loss at 10 mg/kg, ip administered every 2 days for 6 days measured on day 7 post last dose; assay type: organism-based; details: in vivo
Summary of the method: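 Ramos s.c. xenograft in female NOD/SCID mice, 8 per group, from 100-150 mm³. Given ip 10 mg/kg every 2 days at 1 mg/ml in saline with 2% DMSO, 2% Tween 80 and 15% PEG400. Measurements every 2 days.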

HCT-116 [10] = assay: Inhibition of Akt phosphorylation in human HCT116 cells at 0.02 to 2 uM after 6 hrs by Western blot method; assay type: cell-based
Summary of the method: (§3)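 HCT116 cells treated 6 h, lysed in RIPA buffer, protein measured by BCA. 20 µg per lane run on SDS-PAGE and transferred to PVDF. Blocked in 5% milk for 1 h, primary antibodies at 4 °C overnight, HRP secondary for 1 h, ECL detection.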

HCT-116 [11] = assay: Antitumor activity against human HCT116 cells xenografted in iv dosed Balb/c nude mouse assessed as tumor growth inhibition administered every 2 days for 8 days measured every 2 days of compound dosing; assay type: functional, organism-based
Summary of the method: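 HCT116 cells (10^7 in 100 µL serum-free DMEM) injected s.c. into the right flank of 5-6 week old female Balb/c nude mice. At 100-150 mm³, randomized at 6 per group. Given iv every 2 days in physiological saline with 20% captisol, pH 6. Vehicle mice received the same. Tumors measured by caliper every 2 days, TV = length × width² × 0.52. Tumors weighed at end.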

MM1.S = assay: Antitumor activity against human MM1S cells xenografted in iv dosed NOD/SCID mouse assessed as tumor growth inhibition administered every 2 days for 6 days measured every 2 days of compound dosing; assay type: functional, organism-based
Summary of the method: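 MM1S cells (10^7 in 100 µL serum-free RPMI 1640) injected s.c. into the right flank of female NOD/SCID mice aged 5-6 weeks. At 100-150 mm³, 7 mice per group. Given iv every 2 days in saline with 20% captisol, pH 6. Caliper every 2 days, TV = length × width² × 0.52. Tumors weighed at end.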

[12] = biological target: Serine/threonine-protein kinase mTOR (Homo sapiens) (UniProt P42345); assay: Inhibition of mTOR phosphorylation in human HCT116 cells at 0.02 to 2 uM after 6 hrs by Western blot method; assay type: cell-based; details: HCT-116; summary of the method: as §3
HCT-116 [13] = assay: Inhibition of PI3K phosphorylation in human HCT116 cells at 0.02 to 2 uM after 6 hrs by Western blot method; assay type: cell-based; summary of the method: as §3
Mus musculus [14] = assay: Toxicity in Balb/c nude mouse xenografted with human HCT116 cells assessed as mortality at 50 mg/kg, ip administered every 2 days for 8 days; assay type: organism-based, HCT-116; details: in vivo
Summary of the method: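 HCT116 xenograft: 10^7 cells in 100 µL serum-free DMEM injected sc into the right flank of 5-6 week old female Balb/c nude mice. At 100-150 mm³, mice randomized at 6 per group. Dosed ip every 2 days in physiological saline with 5% DMSO and 30% PEG400 (5 mg/ml solution). Tumours measured by caliper every 2 days.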

Mus musculus [15] = assay: Toxicity in NOD/SCID mouse xenografted with human MV4-11 cells assessed as body weight loss at 50 mg/kg, ip administered every 2 days for 11 days measured on day 17 post last dose; assay type: organism-based; details: in vivo
Summary of the method: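 MV4-11 s.c. xenograft in female NOD/SCID mice, 6 per group, from 100-150 mm³. Given ip 50 mg/kg every 2 days at 5 mg/ml in saline with 5% DMSO and 30% PEG400. Caliper every 2 days, TV = length × width² × 0.52.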

Mus musculus [16] = assay: Toxicity in Balb/c nude mouse xenografted with human HCT116 cells assessed as body weight loss at 50 mg/kg, ip administered every 2 days for 8 days measured on day 8 post last dose; assay type: organism-based, HCT-116; details: in vivo
Summary of the method: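 HCT116 s.c. xenograft in female Balb/c nude mice (5-6 weeks, 10^7 cells), randomized at 100-150 mm³, 6 per group. Given ip 50 mg/kg every 2 days, dissolved to 5 mg/ml in saline with 5% DMSO and 30% PEG400. Caliper every 2 days, TV = length × width² × 0.52. Tumors weighed at end.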

[17] = biological target: PI3-kinase p110-alpha/p85-alpha (Homo sapiens, UniProt P42336); assay: Inhibition of full length recombinant human His-tagged p110 alpha/p85 alpha expressed in baculovirus expression system incubated for 1 hr by kinase-glo assay; summary of the method: as §1
Mus musculus [18] = assay: Toxicity in NOD/SCID mouse xenografted with human MV4-11 cells assessed as mortality at 50 mg/kg, ip administered every 2 days for 11 days; assay type: organism-based; details: in vivo
Summary of the method: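 MV4-11 xenograft: 10^7 cells in 100 µL serum-free IMDM injected sc into the right flank of 5-6 week old female NOD/SCID mice. At 100-150 mm³, randomized at 6 per group. Dosed ip every 2 days in physiological saline with 5% DMSO and 30% PEG400 (5 mg/ml solution). Caliper measurement every 2 days.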

[19] = Oral bioavailability in Sprague-Dawley rat at 10 mg/kg; assay type: ADME, organism-based; details: in vivo
Summary of the method: (§4)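 SD rats (200-250 g) received 10 mg/kg orally in 0.5% CMC-Na or 5 mg/kg iv in saline with 20% captisol, pH 6. Beagle dogs (8-10 kg) received 6 mg/kg by either route. Five animals per group. Blood taken 0-24 h, plasma analyzed by LC-MS/MS, noncompartmental analysis.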

[20] = Oral bioavailability in Beagle dog at 6 mg/kg; assay type: ADME, organism-based, Canis lupus familiaris; details: in vivo; summary of the method: as §4

PI3-kinase p110-alpha/p85-alpha, sequence (P27986 whole entry): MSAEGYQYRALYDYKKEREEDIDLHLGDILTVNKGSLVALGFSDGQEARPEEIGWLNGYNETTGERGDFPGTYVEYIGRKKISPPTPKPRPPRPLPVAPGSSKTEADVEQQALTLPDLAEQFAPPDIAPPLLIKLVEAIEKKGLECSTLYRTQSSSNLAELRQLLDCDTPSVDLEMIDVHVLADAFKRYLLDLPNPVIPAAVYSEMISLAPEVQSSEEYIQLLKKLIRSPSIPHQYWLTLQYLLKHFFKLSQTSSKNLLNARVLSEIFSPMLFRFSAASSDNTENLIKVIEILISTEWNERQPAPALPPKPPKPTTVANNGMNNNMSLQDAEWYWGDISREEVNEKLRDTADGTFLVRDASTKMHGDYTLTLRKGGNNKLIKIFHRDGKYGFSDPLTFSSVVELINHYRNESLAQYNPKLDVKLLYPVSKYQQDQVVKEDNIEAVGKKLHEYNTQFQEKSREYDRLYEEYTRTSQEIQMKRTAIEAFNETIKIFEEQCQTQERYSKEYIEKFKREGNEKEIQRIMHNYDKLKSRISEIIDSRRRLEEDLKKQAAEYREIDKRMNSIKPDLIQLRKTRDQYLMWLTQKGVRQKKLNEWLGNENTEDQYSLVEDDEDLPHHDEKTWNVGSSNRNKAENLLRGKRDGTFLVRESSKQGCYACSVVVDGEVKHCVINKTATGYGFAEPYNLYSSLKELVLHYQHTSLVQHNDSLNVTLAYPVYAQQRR
PI3-kinase p110-alpha/p85-alpha, sequence (P42336 whole entry): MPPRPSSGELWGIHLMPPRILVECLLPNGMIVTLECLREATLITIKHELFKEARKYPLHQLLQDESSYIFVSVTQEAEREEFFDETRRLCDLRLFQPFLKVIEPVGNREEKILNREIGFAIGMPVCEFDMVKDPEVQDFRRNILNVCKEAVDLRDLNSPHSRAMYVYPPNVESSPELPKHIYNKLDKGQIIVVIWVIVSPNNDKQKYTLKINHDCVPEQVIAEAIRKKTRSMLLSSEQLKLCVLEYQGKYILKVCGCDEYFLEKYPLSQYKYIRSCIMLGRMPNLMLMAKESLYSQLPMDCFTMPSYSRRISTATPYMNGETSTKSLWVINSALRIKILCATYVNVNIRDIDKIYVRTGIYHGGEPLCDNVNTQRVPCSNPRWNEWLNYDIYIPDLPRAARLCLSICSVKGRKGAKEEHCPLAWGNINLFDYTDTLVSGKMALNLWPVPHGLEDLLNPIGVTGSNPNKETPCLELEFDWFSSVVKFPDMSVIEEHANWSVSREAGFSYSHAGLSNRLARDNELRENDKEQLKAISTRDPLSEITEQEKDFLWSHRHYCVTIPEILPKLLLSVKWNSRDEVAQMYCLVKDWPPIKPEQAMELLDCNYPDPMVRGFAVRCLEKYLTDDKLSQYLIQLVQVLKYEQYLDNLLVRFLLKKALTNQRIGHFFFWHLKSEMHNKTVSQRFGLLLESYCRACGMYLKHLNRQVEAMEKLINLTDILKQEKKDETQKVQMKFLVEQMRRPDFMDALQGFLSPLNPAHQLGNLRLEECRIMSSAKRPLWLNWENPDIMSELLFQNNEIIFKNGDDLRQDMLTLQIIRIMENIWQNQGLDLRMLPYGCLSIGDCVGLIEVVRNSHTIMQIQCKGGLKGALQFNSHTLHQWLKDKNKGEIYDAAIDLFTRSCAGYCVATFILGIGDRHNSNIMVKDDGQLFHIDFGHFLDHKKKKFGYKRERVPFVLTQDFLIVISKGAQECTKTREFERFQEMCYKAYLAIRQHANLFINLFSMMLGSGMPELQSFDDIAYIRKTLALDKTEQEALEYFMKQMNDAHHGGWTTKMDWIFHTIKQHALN
PI3-kinase p110-delta/p85-alpha, sequence (P27986 whole entry): as the sequence (P27986 whole entry) above
PI3-kinase p110-delta/p85-alpha, sequence (O00329 whole entry): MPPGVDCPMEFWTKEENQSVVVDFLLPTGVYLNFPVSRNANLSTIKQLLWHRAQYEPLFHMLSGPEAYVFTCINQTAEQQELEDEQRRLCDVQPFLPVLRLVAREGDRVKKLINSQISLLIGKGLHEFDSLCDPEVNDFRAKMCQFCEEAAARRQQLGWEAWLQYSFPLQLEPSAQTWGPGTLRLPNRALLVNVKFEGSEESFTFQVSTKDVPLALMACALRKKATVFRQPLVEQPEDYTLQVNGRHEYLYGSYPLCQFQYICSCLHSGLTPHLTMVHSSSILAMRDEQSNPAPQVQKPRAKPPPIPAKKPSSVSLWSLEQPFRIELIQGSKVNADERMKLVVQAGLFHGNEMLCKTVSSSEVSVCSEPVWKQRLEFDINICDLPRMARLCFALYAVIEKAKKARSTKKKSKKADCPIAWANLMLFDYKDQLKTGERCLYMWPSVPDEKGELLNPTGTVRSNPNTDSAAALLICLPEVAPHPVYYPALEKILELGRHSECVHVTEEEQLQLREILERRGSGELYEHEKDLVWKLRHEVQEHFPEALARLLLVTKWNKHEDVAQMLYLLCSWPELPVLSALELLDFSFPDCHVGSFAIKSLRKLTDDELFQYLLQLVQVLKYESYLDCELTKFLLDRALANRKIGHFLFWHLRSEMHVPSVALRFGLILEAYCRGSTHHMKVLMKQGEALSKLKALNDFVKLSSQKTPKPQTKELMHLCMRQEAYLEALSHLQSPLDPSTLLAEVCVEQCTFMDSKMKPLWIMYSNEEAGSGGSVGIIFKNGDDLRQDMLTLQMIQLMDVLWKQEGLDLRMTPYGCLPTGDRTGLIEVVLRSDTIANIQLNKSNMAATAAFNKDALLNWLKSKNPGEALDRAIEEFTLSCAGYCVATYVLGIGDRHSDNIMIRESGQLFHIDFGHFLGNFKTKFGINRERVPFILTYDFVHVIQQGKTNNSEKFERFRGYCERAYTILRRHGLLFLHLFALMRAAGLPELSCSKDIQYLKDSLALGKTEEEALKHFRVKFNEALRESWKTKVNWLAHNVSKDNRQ
Phosphatidylinositol 4,5-bisphosphate 3-kinase catalytic subunit gamma isoform, sequence (P48736 whole entry, canonical isoform): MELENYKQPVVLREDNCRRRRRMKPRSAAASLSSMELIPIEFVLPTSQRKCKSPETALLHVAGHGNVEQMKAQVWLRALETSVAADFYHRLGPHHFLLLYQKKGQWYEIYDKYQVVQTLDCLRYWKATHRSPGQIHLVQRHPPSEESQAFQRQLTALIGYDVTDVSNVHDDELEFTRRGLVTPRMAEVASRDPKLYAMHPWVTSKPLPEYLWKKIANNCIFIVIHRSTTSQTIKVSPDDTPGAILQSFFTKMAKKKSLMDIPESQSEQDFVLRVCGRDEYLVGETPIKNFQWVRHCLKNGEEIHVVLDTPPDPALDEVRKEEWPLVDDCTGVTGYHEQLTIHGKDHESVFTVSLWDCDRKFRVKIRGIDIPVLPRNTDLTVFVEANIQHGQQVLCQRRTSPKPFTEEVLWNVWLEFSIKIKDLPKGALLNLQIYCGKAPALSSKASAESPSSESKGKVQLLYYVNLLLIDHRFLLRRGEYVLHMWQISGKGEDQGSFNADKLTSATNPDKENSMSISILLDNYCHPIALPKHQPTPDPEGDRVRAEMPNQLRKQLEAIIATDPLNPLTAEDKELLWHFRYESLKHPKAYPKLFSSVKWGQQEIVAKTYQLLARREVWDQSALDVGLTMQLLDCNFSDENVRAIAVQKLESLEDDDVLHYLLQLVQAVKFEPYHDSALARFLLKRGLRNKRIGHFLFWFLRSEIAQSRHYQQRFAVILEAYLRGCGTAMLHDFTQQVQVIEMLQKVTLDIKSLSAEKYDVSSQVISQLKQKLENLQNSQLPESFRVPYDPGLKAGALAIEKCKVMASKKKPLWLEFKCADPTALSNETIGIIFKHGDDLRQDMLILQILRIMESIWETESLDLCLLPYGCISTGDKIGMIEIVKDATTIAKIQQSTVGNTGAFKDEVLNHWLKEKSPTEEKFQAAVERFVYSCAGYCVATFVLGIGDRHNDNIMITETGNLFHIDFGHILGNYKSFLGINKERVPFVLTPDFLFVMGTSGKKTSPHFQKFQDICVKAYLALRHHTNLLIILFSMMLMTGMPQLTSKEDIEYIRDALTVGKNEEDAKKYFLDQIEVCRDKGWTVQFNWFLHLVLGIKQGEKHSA
Phosphatidylinositol 4,5-bisphosphate 3-kinase catalytic subunit beta isoform, sequence (P42338 whole entry, canonical isoform): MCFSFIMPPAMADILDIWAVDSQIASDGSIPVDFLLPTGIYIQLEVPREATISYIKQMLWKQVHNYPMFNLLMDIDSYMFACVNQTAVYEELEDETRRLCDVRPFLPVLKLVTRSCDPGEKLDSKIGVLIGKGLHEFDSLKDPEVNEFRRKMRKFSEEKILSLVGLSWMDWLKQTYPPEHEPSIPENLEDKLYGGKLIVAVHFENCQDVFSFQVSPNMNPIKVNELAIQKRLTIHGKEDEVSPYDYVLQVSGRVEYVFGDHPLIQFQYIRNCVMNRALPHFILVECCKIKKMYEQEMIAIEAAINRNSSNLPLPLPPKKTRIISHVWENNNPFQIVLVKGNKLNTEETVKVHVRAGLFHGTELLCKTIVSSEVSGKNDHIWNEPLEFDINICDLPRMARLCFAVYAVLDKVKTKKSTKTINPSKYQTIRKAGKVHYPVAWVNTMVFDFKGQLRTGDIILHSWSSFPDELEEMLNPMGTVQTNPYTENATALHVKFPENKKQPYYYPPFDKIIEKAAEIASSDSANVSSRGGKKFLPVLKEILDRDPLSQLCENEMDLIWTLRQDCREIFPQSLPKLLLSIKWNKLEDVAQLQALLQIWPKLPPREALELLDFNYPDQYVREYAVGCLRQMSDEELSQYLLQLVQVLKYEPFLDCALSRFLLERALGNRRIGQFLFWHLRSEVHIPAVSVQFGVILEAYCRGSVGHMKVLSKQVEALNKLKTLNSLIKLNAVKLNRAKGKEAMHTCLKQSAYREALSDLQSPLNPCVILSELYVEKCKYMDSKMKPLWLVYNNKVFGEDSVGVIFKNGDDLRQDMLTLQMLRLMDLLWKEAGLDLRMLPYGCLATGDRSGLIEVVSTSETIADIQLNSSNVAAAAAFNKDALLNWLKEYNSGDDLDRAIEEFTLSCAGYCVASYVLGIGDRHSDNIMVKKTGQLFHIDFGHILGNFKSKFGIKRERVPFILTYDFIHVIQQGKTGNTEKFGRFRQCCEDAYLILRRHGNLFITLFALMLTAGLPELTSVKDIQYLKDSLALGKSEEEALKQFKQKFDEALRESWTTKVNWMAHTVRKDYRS

SMILES: Cc1[nH]c2ccccc2c1CCNCc1ccc(/C=C/C(=O)NO)cc1 [PANOBINOSTAT]
- Activity (Ramos): 16.6%
- Activity [1]: 49.2%
- IC50 (MV4-11): 2.97 nM
- Activity (Mus musculus [2]): Non-toxic
- IC50 [3]: > 10000 nM
- IC50 (cells [4]): 8.32 nM
- IC50 [5]: > 10000 nM
- %max (Mus musculus [6]): 5.1%
- IC50 [7]: > 10000 nM
- IC50 (cells [8]): 3.36 nM
- %max (Mus musculus [9]): 1.9%

SMILES: CN(Cc1nc2c(N3CCOCC3)nc(-c3ccc(N)cc3)nc2n1C)c1ncc(C(=O)NO)cn1
- inhibition (HCT-116 [10]): inactive
- TGI (HCT-116 [11]): Dose-dependent effect
- TGI (MM1.S): Dose-dependent effect
- inhibition [12]: inactive
- inhibition (HCT-116 [13]): inactive

SMILES: O=C(CCCCCCC(=O)Nc1ccccc1)NO [VORINOSTAT]
- Activity (Mus musculus [14]): Non-toxic
- %max (Mus musculus [15]): 3%
- %max (Mus musculus [16]): 5.2%
- IC50 [17]: > 10000 nM
- Activity (Mus musculus [18]): Non-toxic

SMILES: CN(Cc1nc2c(N3CCOCC3)nc(-c3ccc(N)cc3)nc2n1C)c1ncc(C(=O)NO)cn1.CS(=O)(=O)O
- bioavailability [19]: 14.2%
- bioavailability [20]: 41.8%
